Assay results taken from ChEMBL document CHEMBL1155167, “Fluoroquinolone resistance in atypical pneumococci and oral streptococci: evidence of horizontal gene transfer of fluoroquinolone resistance determinants from Streptococcus pneumoniae” (2007).
Values after ≈ are worked out from the molar mass of the structure shown.

Legend:
[1] = test system: Streptococcus pneumoniae; experiment: Antimicrobial activity against atypical Streptococcus pneumoniae L4 by broth dilution method
[2] = test system: Streptococcus pneumoniae; experiment: Antimicrobial activity against Streptococcus pneumoniae L15 with parC Asp83Asn Lys137Asn and parE Ile460Val mutation by broth dilution method
[3] = test system: Streptococcus oralis; experiment: Antimicrobial activity against Streptococcus oralis HK417 with gyrA Ser114Gly, and parC Ser52Gly, Asn91Asp mutation by broth dilution method; format: functional
Outline: (§1)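 Ciprofloxacin and levofloxacin MICs were determined by broth dilution following CLSI (formerly NCCLS) guidance. S. pneumoniae ATCC 6303 and ATCC 49619 served as control strains. Reference strains were S. mitis ATCC 49456 and S. oralis ATCC 10557. The clinical isolates came from patients at a Hong Kong teaching hospital.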

[4] = test system: Streptococcus oralis; experiment: Antimicrobial activity against Streptococcus oralis HK312 with gyrA Ser114Gly, and parC Ser52Gly, Asn91Asp mutation by broth dilution method; format: functional; outline: as §1
[5] = test system: Streptococcus mitis; experiment: Antimicrobial activity against Streptococcus mitis HK680 with gyrA Ser114Gly, and parC Ser52Gly, Asn91Asp mutation by broth dilution method; format: functional; outline: as §1
[6] = test system: Streptococcus oralis; experiment: Antimicrobial activity against Streptococcus oralis HK271 with gyrA Ser114Gly, and parC Ser52Gly, Asn91Asp mutation by broth dilution method; format: functional; outline: as §1
[7] = test system: Streptococcus mitis; experiment: Antimicrobial activity against Streptococcus mitis ATCC 49456 with gyrA Ser114Gly, and parC Ser52Gly, Asn91Asp, Glu135Asp mutation by broth dilution method; format: functional; outline: as §1
[8] = test system: Streptococcus pneumoniae; experiment: Antimicrobial activity against atypical Streptococcus pneumoniae L8 with parC Ser52Gly, Phe55His, Ser58Gly, Asn91Asp, Lys197Asn mutation by broth dilution method
[9] = test system: Streptococcus oralis; experiment: Antimicrobial activity against Streptococcus oralis HK62 with gyrA Ser114Gly, and parC Ser52Gly, Asn91Asp mutation by broth dilution method; format: functional; outline: as §1
[10] = test system: Streptococcus oralis; experiment: Antimicrobial activity against Streptococcus oralis HK300 with gyrA Ser114Gly, and parC Ser52Gly, Asn91Asp mutation by broth dilution method; format: functional; outline: as §1
[11] = test system: Streptococcus oralis; experiment: Antimicrobial activity against Streptococcus oralis ATCC 10557 with gyrA Ser114Gly, and parC Ser52Gly, Asn91Asp mutation by broth dilution method; format: functional; outline: as §1
[12] = test system: Streptococcus oralis; experiment: Antimicrobial activity against Streptococcus oralis HK232 with gyrA Ser114Gly, and parC Ser52Gly, Asn91Asp mutation by broth dilution method; format: functional; outline: as §1
[13] = test system: Streptococcus pneumoniae; experiment: Antimicrobial activity against Streptococcus pneumoniae L5 with parE Ile460Val mutation by broth dilution method
[14] = test system: Streptococcus pneumoniae; experiment: Antimicrobial activity against atypical Streptococcus pneumoniae L25 with parC Lys137Asn mutation by broth dilution method
[15] = test system: Streptococcus oralis; experiment: Antimicrobial activity against Streptococcus oralis HK575 with gyrA Ser114Gly, Leu155Val and parC Ser52Gly, Asn91Asp, Pro140Ser mutation by broth dilution method; format: functional; outline: as §1
[16] = test system: Streptococcus oralis; experiment: Antimicrobial activity against Streptococcus oralis HK754 with gyrA Ser81Leu, Ser114Gly, gyrB Ser494Thr, parC Ser52Gly, Asp83Tyr, Asn91Asp and parE Arg447Ser mutation by broth dilution method; format: functional; outline: as §1
[17] = test system: Streptococcus oralis; experiment: Antimicrobial activity against Streptococcus oralis HK579 with gyrA Ser114Gly, and parC Ser52Gly, Asn91Asp mutation by broth dilution method; format: functional; outline: as §1
[18] = test system: Streptococcus viridans; experiment: Antimicrobial activity against Viridans streptococcus L17 with gyrA Ser114Gly, gyrB Ser494Thr and parC Ser52Gly, Asn91Asp mutation by broth dilution method; format: functional; outline: as §1
[19] = test system: Streptococcus pneumoniae; experiment: Antimicrobial activity against atypical Streptococcus pneumoniae L27 with parC Ser52Gly, Asn91Asp, Glu135Asp mutation by broth dilution method
[20] = test system: Streptococcus oralis; experiment: Antimicrobial activity against Streptococcus oralis HK386 with gyrA Ser114Gly, and parC Ser52Gly, Asn91Asp mutation by broth dilution method; format: functional; outline: as §1
[21] = test system: Streptococcus mitis; experiment: Antimicrobial activity against Streptococcus mitis HK651 with gyrA Ser114Gly, and parC Ser52Gly, Asn91Asp mutation by broth dilution method; format: functional; outline: as §1
[22] = test system: Streptococcus oralis; experiment: Antimicrobial activity against Streptococcus oralis HK553 with gyrA Ser114Gly, and parC Ser52Gly, Asn91Asp mutation by broth dilution method; format: functional; outline: as §1
[23] = test system: Streptococcus pneumoniae; experiment: Antimicrobial activity against Streptococcus pneumoniae L6 with gyrA Ser81Phe, parC Lys137Asn and parE Ile460Val mutation by broth dilution method
[24] = test system: Streptococcus mitis; experiment: Antimicrobial activity against Streptococcus mitis HK141 with gyrA Ser114Gly, and parC Ser52Gly, Asn91Asp mutation by broth dilution method; format: functional; outline: as §1
[25] = test system: Streptococcus oralis; experiment: Antimicrobial activity against Streptococcus oralis HK299 with gyrA Ser114Gly, and parC Ser52Gly, Asn91Asp mutation by broth dilution method; format: functional; outline: as §1
[26] = test system: Streptococcus viridans; experiment: Antimicrobial activity against Viridans streptococcus L26 gyrA Ser81Phe and parC Lys137Asn mutation by broth dilution method; format: functional; outline: as §1
[27] = test system: Streptococcus pneumoniae; experiment: Antimicrobial activity against Streptococcus pneumoniae L24 with gyrA Ser81Phe, gyrB Ser494Thr, parC Asp83Asn, Lys137Asn and parE Ile460Val mutation by broth dilution method
[28] = test system: Streptococcus viridans; experiment: Antimicrobial activity against Viridans streptococcus L16 with gyrA Ser114Gly, gyrB Ser494Thr and parC Ser52Gly, Asn91Asp mutation by broth dilution method; format: functional; outline: as §1
[29] = test system: Streptococcus oralis; experiment: Antimicrobial activity against Streptococcus oralis HK816 with gyrA Ser81Leu, Ser114Gly and parC Ser52Gly, Ser79Tyr, Asn91Asp mutation by broth dilution method; format: functional; outline: as §1

Molecule `O=C(O)c1cn(C2CC2)c2cc(N3CCNCC3)c(F)cc2c1=O` [CIPROFLOXACIN] has an MIC [1] of 4 mg/L (≈ 12.1 µM), an MIC [2] of 8 mg/L (≈ 24.1 µM) and an MIC [3] of 2 mg/L (≈ 6.04 µM). The MIC [4] was 4 mg/L (≈ 12.1 µM), the MIC [5] was 2 mg/L (≈ 6.04 µM) and the MIC [6] was 4 mg/L (≈ 12.1 µM). For the same molecule, the MIC [7] was 1 mg/L (≈ 3.02 µM), the MIC [8] was 8 mg/L (≈ 24.1 µM) and the MIC [9] was 4 mg/L (≈ 12.1 µM). It also gave an MIC [10] of 4 mg/L (≈ 12.1 µM), an MIC [11] of 2 mg/L (≈ 6.04 µM) and an MIC [12] of 2 mg/L (≈ 6.04 µM). The MIC [13] was 4 mg/L (≈ 12.1 µM), the MIC [14] was 4 mg/L (≈ 12.1 µM) and the MIC [15] was 1 mg/L (≈ 3.02 µM). The MIC [16] was 128 mg/L (≈ 386 µM), the MIC [17] was 4 mg/L (≈ 12.1 µM) and the MIC [18] was 4 mg/L (≈ 12.1 µM). For the same molecule, the MIC [19] was 4 mg/L (≈ 12.1 µM), the MIC [20] was 4 mg/L (≈ 12.1 µM) and the MIC [21] was 1 mg/L (≈ 3.02 µM). The MIC [22] was 2 mg/L (≈ 6.04 µM), the MIC [23] was 8 mg/L (≈ 24.1 µM) and the MIC [24] was 1 mg/L (≈ 3.02 µM). For the same molecule, the MIC [25] was 4 mg/L (≈ 12.1 µM), the MIC [26] was 16 mg/L (≈ 48.3 µM) and the MIC [27] was ≥ 16 mg/L. The MIC [28] was 4 mg/L (≈ 12.1 µM) and the MIC [29] was 32 mg/L (≈ 96.6 µM).
